Experimental data from ChEMBL document CHEMBL2040780, “Antiarrhythmic properties of phenylpiperazine derivatives of phenytoin with α₁-adrenoceptor affinities” (Bioorg Med Chem, 2012).
The source made the active and inactive calls.

How the values were obtained:
[1] = test system: Rattus norvegicus; experiment: Antiarrhythmic activity in Wistar rat assessed as effect on heart beat at 10 mg/kg, iv after 1 min; format: functional
How it was run: (§1)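 Male Wistar rats (180–250 g), anaesthetised with thiopental 60 mg/kg ip. Standard lead II ECG recorded at 50 mm/s just before dosing and at 1, 5 and 15 min after. Heart rate and P–Q, Q–T and QRS intervals were read. n=6 per group, mean ± SEM, one-way ANOVA.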

[2] = test system: Rattus norvegicus; experiment: Antiarrhythmic activity in Wistar rat assessed as effect on heart beat at 10 mg/kg, iv after 5 mins; format: functional; how it was run: as §1
[3] = test system: Rattus norvegicus; experiment: Antiarrhythmic activity in Wistar rat assessed as effect on heart beat at 10 mg/kg, iv after 15 mins; format: functional; how it was run: as §1
[4] = test system: Rattus norvegicus; experiment: Cardiotoxicity in Wistar rat assessed as effect on P-Q interval at 10 mg/kg, iv after 1 min; format: toxicity, organism-based; set-up: dose 10 mg/kg, route intravenous; details: in vivo; how it was run: as §1
[5] = test system: Rattus norvegicus; experiment: Cardiotoxicity in Wistar rat assessed as effect on P-Q interval at 10 mg/kg, iv after 5 mins; format: toxicity, organism-based; set-up: dose 10 mg/kg, route intravenous; details: in vivo; how it was run: as §1
[6] = test system: Rattus norvegicus; experiment: Cardiotoxicity in Wistar rat assessed as effect on P-Q interval at 10 mg/kg, iv after 15 mins; format: toxicity, organism-based; set-up: dose 10 mg/kg, route intravenous; details: in vivo, 0.25 h; how it was run: as §1
[7] = test system: Rattus norvegicus; experiment: Cardiotoxicity in Wistar rat assessed as effect on Q-T interval at 10 mg/kg, iv after 1 min; format: toxicity, organism-based; set-up: dose 10 mg/kg, route intravenous; details: in vivo; how it was run: as §1
[8] = test system: Rattus norvegicus; experiment: Cardiotoxicity in Wistar rat assessed as effect on Q-T interval at 10 mg/kg, iv after 5 mins; format: toxicity, organism-based; set-up: dose 10 mg/kg, route intravenous; details: in vivo; how it was run: as §1
[9] = test system: Rattus norvegicus; experiment: Cardiotoxicity in Wistar rat assessed as effect on Q-T interval at 10 mg/kg, iv after 15 mins; format: toxicity, organism-based; set-up: dose 10 mg/kg, route intravenous; details: in vivo, 0.25 h; how it was run: as §1
[10] = test system: Rattus norvegicus; experiment: Cardiotoxicity in Wistar rat assessed as effect on QRS interval at 10 mg/kg, iv after 1 min; format: toxicity, organism-based; set-up: dose 10 mg/kg, route intravenous; details: in vivo; how it was run: as §1
[11] = test system: Rattus norvegicus; experiment: Cardiotoxicity in Wistar rat assessed as effect on QRS interval at 10 mg/kg, iv after 5 mins; format: toxicity, organism-based; set-up: dose 10 mg/kg, route intravenous; details: in vivo; how it was run: as §1
[12] = test system: Rattus norvegicus; experiment: Cardiotoxicity in Wistar rat assessed as effect on QRS interval at 10 mg/kg, iv after 15 mins; format: toxicity, organism-based; set-up: dose 10 mg/kg, route intravenous; details: in vivo, 0.25 h; how it was run: as §1
[13] = test system: Rattus norvegicus; experiment: Antiarrhythmic activity in iv dosed Wistar rat assessed as protection against barium chloride-induced extrasystoles administered 15 mins prior to barium chloride-challenge; format: functional; details: Heart
How it was run: (§2)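 Szekeres model in male Wistar rats. Activity is gradual disappearance of arrhythmia with restored sinus rhythm; protection against disturbances and death scored. Groups of 6 animals.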

[14] = test system: Rattus norvegicus; experiment: Antiarrhythmic activity in dosed Wistar rat assessed as protection against barium chloride-induced fibrillation administered 15 mins prior to barium chloride-challenge; format: functional; details: Heart; how it was run: as §2
[15] = test system: Rattus norvegicus; experiment: Antiarrhythmic activity in iv dosed barium chloride-induced Wistar rat arrhythmia model assessed as protection against mortality administered 15 mins prior to barium chloride-challenge; format: functional; details: Heart
How it was run: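 Male Wistar rats (180–250 g), groups of 6. Activity criterion: gradual disappearance of arrhythmia and restoration of sinus rhythm; protection against heart disturbances and death scored.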

[16] = test system: Rattus norvegicus; experiment: Antiarrhythmic activity in Wistar rat assessed as protection against adrenaline-induced extrasystoles at 2.5 to 10 mg/kg, iv administered 15 mins prior to adrenaline-challenge; format: functional, organism-based; details: Heart
How it was run: (§3)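 Szekeres model in male Wistar rats anaesthetised with thiopental (60 mg/kg ip). Test compound given iv in water (2.5–10 mg/kg) 15 min before adrenaline 20 µg/kg iv. Scored for extrasystoles, bigeminy and mortality; activity means no premature beats and inhibited arrhythmia versus controls.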

[17] = test system: Rattus norvegicus; experiment: Antiarrhythmic activity in Wistar rat assessed as protection against adrenaline-induced bigeminy at 2.5 to 10 mg/kg, iv administered 15 mins prior to adrenaline-challenge; format: functional, organism-based; details: Heart; how it was run: as §3
[18] = test system: Rattus norvegicus; experiment: Antiarrhythmic activity in iv dosed Wistar rat assessed as protection against adrenaline-induced arrhythmia administered 15 mins prior to adrenaline-challenge; format: functional; details: Heart; how it was run: as §3
[19] = test system: Rattus norvegicus; experiment: Hypotensive activity in normotensive Wistar rat assessed as decrease in systolic blood pressure at 2.5 to 10 mg/kg, iv at 1 min; format: organism-based, Artery; set-up: dose 2.5-10 mg/kg, route intravenous; details: in vivo
How it was run: (§4)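 Right carotid artery cannulated with heparin-saline-filled tubing for blood pressure recording. After 5 min stabilisation, compound injected iv into the caudal vein (2.5–10 mg/kg, 1 ml/kg). Systolic and diastolic pressure followed for 60 min. n=6 per group, mean ± SEM, one-way ANOVA.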

[20] = test system: Rattus norvegicus; experiment: Hypotensive activity in normotensive Wistar rat assessed as decrease in diastolic blood pressure at 2.5 to 10 mg/kg, iv at 1 min; format: organism-based, Artery; set-up: dose 2.5-10 mg/kg, route intravenous; details: in vivo; how it was run: as §4
[21] = test system: Rattus norvegicus; experiment: Hypotensive activity in normotensive Wistar rat assessed as decrease in systolic blood pressure at 2.5 to 10 mg/kg, iv after 1 min measured up to 60 mins; format: organism-based, Artery; set-up: dose 2.5-10 mg/kg, route intravenous; details: in vivo; how it was run: as §4
[22] = test system: Rattus norvegicus; experiment: Hypotensive activity in normotensive Wistar rat assessed as decrease in diastolic blood pressure at 2.5 to 10 mg/kg, iv after 1 min measured up to 60 mins; format: organism-based, Artery; set-up: dose 2.5-10 mg/kg, route intravenous; details: in vivo; how it was run: as §4

COC(=O)C(C)N1C(=O)N(CC(O)CN2CCN(c3ccccc3OC)CC2)C(c2ccccc2)(c2ccccc2)C1=O.Cl (racemic)
Activity [1]: 350 min⁻¹
Activity [2]: 363 min⁻¹
Activity [3]: 362 min⁻¹
Activity [4]: 57 ms
Activity [5]: 55 ms
Activity [6]: 57 ms
Activity [7]: 82 ms
Activity [8]: 81 ms
Activity [9]: 82 ms
Activity [10]: 16 ms
Activity [11]: 15 ms
Activity [12]: 16 ms
Activity [13]: inactive
Activity [14]: inactive
Activity [15]: inactive
Activity [16]: Active
Activity [17]: Active
ED50 [18]: 0.36 mg/kg
Activity [19]: Toxic
Activity [20]: Toxic
Activity [21]: Non-toxic
Activity [22]: Non-toxic
